Laboratory results published in ChEMBL document CHEMBL1123314, “Adriamycin analogues. Preparation and biological evaluation of some N-(trifluoroacetyl)-14-O-[(N-acetylamino)acyl]adriamycin derivatives” (J Med Chem, 1986).

Key:
[1] = tested on: CCRF-CEM; test: In vitro antitumor activity in CCRF-CEM culture of human leukemic lymphocytes; type: functional; conditions: read-out: ID50 (the source's name)
How it was run: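 CCRF-CEM human leukemic lymphoblasts were grown in suspension in Eagle's MEM with 10% fetal bovine serum and exposed to drug continuously for 48 h. ID50 is the concentration giving 50% reduction in growth relative to untreated control cultures.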

[2] = Half-life time of the compound; type: ADME
[3] = % hydrolysis in 60 min
[4] = % hydrolysis in 60 min; remark: listed apart in the source
[5] = tested on: Mus musculus; test: Compound was evaluated in vivo for antileukemic activity in B6D2F1 male mice; type: functional
How it was run: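 P388 leukemia model, run essentially per NCI standard protocols: 10⁶ tumor cells injected ip into B6D2F1 male mice on day 0. Drug given ip once daily for 4 days starting day 1; highest dose tested 50 mg/kg per day. Read-out is percent increase in life span (ILS) versus untreated controls, with long-term survivors (>40 days) noted.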

| IC50 [1] | half-life [2] | % hydrolysis at 1 h [3] | % hydrolysis at 1 h [4] | Structure (SMILES) | ILS [5] |
| --- | --- | --- | --- | --- | --- |
| 230 nM |  |  |  | CCCCC(=O)OCC(=O)[C@]1(O)Cc2c(O)c3c(c(O)c2[C@@H](OC2CC(NC(=O)C(F)(F)F)C(O)C(C)O2)C1)C(=O)c1c(OC)cccc1C3=O (some centres undefined) |  |
| 1000 nM | 18 min |  |  | COc1cccc2c1C(=O)c1c(O)c3c(c(O)c1C2=O)C[C@@](O)(C(=O)COC(=O)CC(NC(C)=O)C(=O)O)C[C@@H]3OC1CC(NC(=O)C(F)(F)F)C(O)C(C)O1 (some centres undefined) |  |
| 120 nM | 24 min |  |  | COc1cccc2c1C(=O)c1c(O)c3c(c(O)c1C2=O)C[C@@](O)(C(=O)COC(=O)CCC(NC(C)=O)C(N)=O)C[C@@H]3OC1CC(NC(=O)C(F)(F)F)C(O)C(C)O1 (some centres undefined) |  |
| 300 nM |  | 4% |  | COc1cccc2c1C(=O)c1c(O)c3c(c(O)c1C2=O)C[C@@](O)(C(=O)COC(=O)C1CCCN1C(C)=O)C[C@@H]3OC1CC(NC(=O)C(F)(F)F)C(O)C(C)O1 (some centres undefined) |  |
| 160 nM | 16 min |  |  | COc1cccc2c1C(=O)c1c(O)c3c(c(O)c1C2=O)C[C@@](O)(C(=O)COC(=O)CCC(NC(C)=O)C(=O)O)C[C@@H]3OC1CC(NC(=O)C(F)(F)F)C(O)C(C)O1 (some centres undefined) |  |
| 140 nM |  |  | 8% | COc1cccc2c1C(=O)c1c(O)c3c(c(O)c1C2=O)C[C@@](O)(C(=O)COC(=O)C(NC(C)=O)C(C)C)C[C@@H]3OC1CC(NC(=O)C(F)(F)F)C(O)C(C)O1 (some centres undefined) |  |
| 120 nM | 3.5 min |  |  | COc1cccc2c1C(=O)c1c(O)c3c(c(O)c1C2=O)C[C@@](O)(C(=O)COC(=O)CNC(=O)c1ccccc1)C[C@@H]3OC1CC(NC(=O)C(F)(F)F)C(O)C(C)O1 (some centres undefined) |  |
| 150 nM | 65 min |  |  | COc1cccc2c1C(=O)c1c(O)c3c(c(O)c1C2=O)C[C@@](O)(C(=O)COC(=O)C(CC(C)C)NC(C)=O)C[C@@H]3OC1CC(NC(=O)C(F)(F)F)C(O)C(C)O1 (some centres undefined) |  |

| Structure (SMILES) | IC50 [1] | half-life [2] | % hydrolysis at 1 h [3] | % hydrolysis at 1 h [4] | ILS [5] |
| --- | --- | --- | --- | --- | --- |
| COc1cccc2c1C(=O)c1c(O)c3c(c(O)c1C2=O)C[C@@](O)(C(=O)COC(=O)CNC(C)=O)C[C@@H]3OC1CC(NC(=O)C(F)(F)F)C(O)C(C)O1 (some centres undefined) | 140 nM | 10 min |  |  | 105% |
| COc1cccc2c1C(=O)c1c(O)c3c(c(O)c1C2=O)C[C@@](O)(C(=O)COC(=O)C(CCSC)NC(C)=O)C[C@@H]3OC1CC(NC(=O)C(F)(F)F)C(O)C(C)O1 (some centres undefined) | 830 nM | 38 min |  |  | 136% |
| COc1cccc2c1C(=O)c1c(O)c3c(c(O)c1C2=O)C[C@@](O)(C(=O)COC(=O)C(Cc1ccccc1)NC(C)=O)C[C@@H]3OC1CC(NC(=O)C(F)(F)F)C(O)C(C)O1 (some centres undefined) | 90 nM | 14 min |  |  | 173% |
| COc1cccc2c1C(=O)c1c(O)c3c(c(O)c1C2=O)C[C@@](O)(C(=O)COC(=O)C(C)NC(C)=O)C[C@@H]3OC1CC(NC(=O)C(F)(F)F)C(O)C(C)O1 (some centres undefined) | 150 nM | 18 min |  |  | 163% |
| COc1cccc2c1C(=O)c1c(O)c3c(c(O)c1C2=O)C[C@@](O)(C(=O)CO)C[C@@H]3O[C@H]1C[C@H](N)[C@H](O)[C@H](C)O1 [DOXORUBICIN] | 30 nM |  |  |  | 145% |
